# Measurements published in PubChem BioAssay AID623967 (Broad Institute, 2012).
# Several values for one entry are separate records, joined by “and”; a condition that tells them apart may be missing. Equal entries are not always repeated. Activity calls are given as the source filed them.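 How the source made its calls: active means compounds whose fitted dose for half their peak growth loss is at most twice the top usable dose; inconclusive means flat curve with moderate growth loss, or a poor fit; inactive means the rest.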
# Tested on: not listed separately
# Assay: antifungal activity against fermenting C. glabrata – glucose medium, OD600, powder samples, set 3, dose response (AID 623967)
# Details: Candida glabrata growth in glucose medium, OD600, 48 h; at 3 µM (top of the series)
# Method in brief: (§1)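 System: Candida glabrata yeast cells, whole-organism growth assay. Times: 48 h at 30 °C without shaking. Signal: optical density at 600 nm. Evaluation: growth inhibition from reduced OD600.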
row,Compound,"activity change, negative = inhibition"
1,CCOC(=O)N1C(=O)C2(CCCCC2)N(c2ccccc2)C1=S,-11.4% (inactive)
2,CCOC(=O)N1C(=O)C2(CCCCC2)N(c2ccc(C#N)cc2)C1=S,-6.49% (inactive)
3,C/C=C/[C@@H]1[C@H]2C[C@@H](C)CC[C@@H]2C(C)=C[C@H]1C(=O)c1c(O)c(-c2ccc(O)cc2)c[nH]c1=O,-1.31% (inactive)
4,CCOC(=O)N1C(=O)C2(CCCCC2)N(c2ccc(F)cc2)C1=S,-12.7% (inactive)
5,CCOC(=O)N1C(=O)C2(CCCCC2)N(c2ccc(Cl)cc2)C1=S,-9.79% (inactive)
6,CCOC(=O)N1C(=O)C2(CCCCC2)N(c2ccc(C)cc2)C1=S,-11.3% (inactive) and -13.1% (inactive)
7,CCOC(=O)N1C(=O)C2(CCCCC2)N(c2cccc(C)c2)C1=S,-8.41% (inactive)

# Tested on: Candida glabrata growth in glucose medium, OD600, 48 h
# Assay: as above
# Details: not given
# Method in brief: as §1
row,Compound,AC50 [µM]
1,CC1/C=C/C=C\C=C\C=C\C=C\C=C\C=C\C(O[C@H]2OC(C)C(O)C(N)C2O)CC2OC(O)(CC(O)CC(O)C(O)CCC(O)CC(O)CC(=O)OC(C)C(C)C1O)CC(O)C2C(=O)O (stereo partly drawn),1.22
